Data reported in ChEMBL document CHEMBL4118247, “Development of the first small molecule histone deacetylase 6 (HDAC6) degraders” (Bioorg Med Chem Lett, 2018).
Values belong to the compound of their own block, whether it stands above or below them. Active and inactive are the calls of the source. The rule behind the calls is not given here.

Legend:
Format in all cases: cell-based
[1] = target: T1, Protein cereblon/Protein deacetylase HDAC6 (Homo sapiens, UniProt Q9UBN7+Q96SW2); assay: Induction of CRBN ubiquitin ligase-mediated HDAC6 degradation in human MCF7 cells assessed as decrease in HDAC6 levels at 5 uM after 12 hrs by immunoblotting analysis
How it was run: (§1)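 MCF-7 cells exposed to bifunctional degraders at 5 µM for 12 h. Whole-cell lysate run on SDS-PAGE and immunoblotted for HDAC1, HDAC2, HDAC4 and HDAC6.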
Target sequence in this assay (Q96SW2 whole entry, looked up): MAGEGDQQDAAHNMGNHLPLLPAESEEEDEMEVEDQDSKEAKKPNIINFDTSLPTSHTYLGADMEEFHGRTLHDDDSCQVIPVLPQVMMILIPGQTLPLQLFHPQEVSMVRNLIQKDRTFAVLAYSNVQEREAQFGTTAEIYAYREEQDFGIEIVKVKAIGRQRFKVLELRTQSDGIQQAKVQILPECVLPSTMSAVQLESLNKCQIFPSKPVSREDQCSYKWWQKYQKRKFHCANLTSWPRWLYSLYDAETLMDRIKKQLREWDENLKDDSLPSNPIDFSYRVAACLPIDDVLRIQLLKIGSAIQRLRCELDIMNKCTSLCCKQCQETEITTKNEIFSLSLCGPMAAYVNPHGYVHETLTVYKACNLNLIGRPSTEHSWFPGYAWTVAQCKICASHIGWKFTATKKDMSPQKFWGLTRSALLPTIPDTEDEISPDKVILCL
Target sequence in this assay (Q9UBN7 whole entry, looked up): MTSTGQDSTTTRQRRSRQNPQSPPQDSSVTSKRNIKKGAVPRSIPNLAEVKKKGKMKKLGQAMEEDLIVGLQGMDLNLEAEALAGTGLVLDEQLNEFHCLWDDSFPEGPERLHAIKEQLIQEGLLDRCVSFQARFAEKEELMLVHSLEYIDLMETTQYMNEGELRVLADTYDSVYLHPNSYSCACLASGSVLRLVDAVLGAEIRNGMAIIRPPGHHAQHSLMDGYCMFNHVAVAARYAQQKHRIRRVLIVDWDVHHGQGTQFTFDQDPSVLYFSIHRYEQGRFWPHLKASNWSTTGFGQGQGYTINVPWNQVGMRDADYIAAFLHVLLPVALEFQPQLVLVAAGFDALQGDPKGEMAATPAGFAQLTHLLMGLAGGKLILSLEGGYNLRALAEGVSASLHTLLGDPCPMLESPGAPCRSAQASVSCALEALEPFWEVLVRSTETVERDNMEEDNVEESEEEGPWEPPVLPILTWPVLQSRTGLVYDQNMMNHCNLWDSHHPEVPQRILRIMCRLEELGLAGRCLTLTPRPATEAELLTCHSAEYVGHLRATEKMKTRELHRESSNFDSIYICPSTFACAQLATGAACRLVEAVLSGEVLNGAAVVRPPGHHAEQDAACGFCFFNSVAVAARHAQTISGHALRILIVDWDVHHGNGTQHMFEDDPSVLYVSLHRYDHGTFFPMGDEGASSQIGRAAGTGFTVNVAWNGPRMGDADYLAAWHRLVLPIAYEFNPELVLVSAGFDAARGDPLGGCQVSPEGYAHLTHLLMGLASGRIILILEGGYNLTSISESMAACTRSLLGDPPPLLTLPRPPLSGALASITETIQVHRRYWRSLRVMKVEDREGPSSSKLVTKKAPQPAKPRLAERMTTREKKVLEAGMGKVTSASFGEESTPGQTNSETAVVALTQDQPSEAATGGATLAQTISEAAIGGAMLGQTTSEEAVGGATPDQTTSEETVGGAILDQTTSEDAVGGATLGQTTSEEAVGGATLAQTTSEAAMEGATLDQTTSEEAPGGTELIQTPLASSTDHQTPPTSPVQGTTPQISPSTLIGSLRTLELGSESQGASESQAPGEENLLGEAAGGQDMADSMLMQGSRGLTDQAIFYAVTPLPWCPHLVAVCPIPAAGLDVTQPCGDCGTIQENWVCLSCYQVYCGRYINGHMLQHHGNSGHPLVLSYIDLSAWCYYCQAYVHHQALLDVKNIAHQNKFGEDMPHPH

[2] = target: T2, Protein cereblon/Histone deacetylase 1 (Homo sapiens) (UniProt Q13547+Q96SW2); assay: Induction of CRBN ubiquitin ligase-mediated HDAC1 degradation in human MCF7 cells assessed as decrease in HDAC1 levels at 5 uM after 12 hrs by immunoblotting analysis; how it was run: as §1
T2 sequence (Q13547 whole entry, looked up): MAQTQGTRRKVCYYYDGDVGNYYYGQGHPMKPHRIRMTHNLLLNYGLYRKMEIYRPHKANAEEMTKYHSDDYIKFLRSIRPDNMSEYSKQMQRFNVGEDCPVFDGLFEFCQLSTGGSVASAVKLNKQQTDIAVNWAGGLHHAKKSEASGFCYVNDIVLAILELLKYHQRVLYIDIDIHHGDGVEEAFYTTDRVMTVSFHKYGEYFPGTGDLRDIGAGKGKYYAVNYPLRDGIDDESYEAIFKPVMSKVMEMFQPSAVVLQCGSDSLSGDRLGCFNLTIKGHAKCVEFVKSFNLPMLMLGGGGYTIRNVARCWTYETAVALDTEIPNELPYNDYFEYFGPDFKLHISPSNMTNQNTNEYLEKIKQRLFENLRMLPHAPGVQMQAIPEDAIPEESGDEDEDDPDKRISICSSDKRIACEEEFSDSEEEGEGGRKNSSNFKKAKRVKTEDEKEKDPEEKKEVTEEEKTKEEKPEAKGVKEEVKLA
T2 sequence (Q96SW2 whole entry, looked up): as the sequence (Q96SW2 whole entry, looked up) above

[3] = target: T3, Protein cereblon/Histone deacetylase 2 (Homo sapiens) (UniProt Q92769+Q96SW2); assay: Induction of CRBN ubiquitin ligase-mediated HDAC2 degradation in human MCF7 cells assessed as decrease in HDAC2 levels at 5 uM after 12 hrs by immunoblotting analysis; how it was run: as §1
T3 sequence (Q92769 whole entry, looked up): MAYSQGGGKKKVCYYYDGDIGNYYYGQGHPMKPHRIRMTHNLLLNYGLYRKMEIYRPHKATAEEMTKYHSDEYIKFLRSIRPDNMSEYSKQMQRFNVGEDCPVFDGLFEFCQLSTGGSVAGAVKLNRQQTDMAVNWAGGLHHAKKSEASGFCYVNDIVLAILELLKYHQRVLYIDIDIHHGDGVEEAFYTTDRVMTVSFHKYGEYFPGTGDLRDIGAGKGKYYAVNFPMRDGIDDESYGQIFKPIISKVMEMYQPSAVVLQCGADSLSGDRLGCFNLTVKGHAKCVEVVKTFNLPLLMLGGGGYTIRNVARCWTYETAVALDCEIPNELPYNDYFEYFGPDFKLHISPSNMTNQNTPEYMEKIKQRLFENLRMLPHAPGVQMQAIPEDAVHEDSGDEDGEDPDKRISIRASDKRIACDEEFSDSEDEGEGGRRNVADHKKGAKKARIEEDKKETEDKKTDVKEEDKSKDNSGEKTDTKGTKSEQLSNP
T3 sequence (Q96SW2 whole entry, looked up): as the sequence (Q96SW2 whole entry, looked up) above

[4] = target: Protein cereblon/Histone deacetylase 4 (Homo sapiens) (UniProt P56524+Q96SW2); assay: Induction of CRBN ubiquitin ligase-mediated HDAC4 degradation in human MCF7 cells assessed as decrease in HDAC4 levels at 5 uM after 12 hrs by immunoblotting analysis; how it was run: as §1
Protein cereblon/Histone deacetylase 4 (Homo sapiens), sequence (P56524 whole entry, looked up): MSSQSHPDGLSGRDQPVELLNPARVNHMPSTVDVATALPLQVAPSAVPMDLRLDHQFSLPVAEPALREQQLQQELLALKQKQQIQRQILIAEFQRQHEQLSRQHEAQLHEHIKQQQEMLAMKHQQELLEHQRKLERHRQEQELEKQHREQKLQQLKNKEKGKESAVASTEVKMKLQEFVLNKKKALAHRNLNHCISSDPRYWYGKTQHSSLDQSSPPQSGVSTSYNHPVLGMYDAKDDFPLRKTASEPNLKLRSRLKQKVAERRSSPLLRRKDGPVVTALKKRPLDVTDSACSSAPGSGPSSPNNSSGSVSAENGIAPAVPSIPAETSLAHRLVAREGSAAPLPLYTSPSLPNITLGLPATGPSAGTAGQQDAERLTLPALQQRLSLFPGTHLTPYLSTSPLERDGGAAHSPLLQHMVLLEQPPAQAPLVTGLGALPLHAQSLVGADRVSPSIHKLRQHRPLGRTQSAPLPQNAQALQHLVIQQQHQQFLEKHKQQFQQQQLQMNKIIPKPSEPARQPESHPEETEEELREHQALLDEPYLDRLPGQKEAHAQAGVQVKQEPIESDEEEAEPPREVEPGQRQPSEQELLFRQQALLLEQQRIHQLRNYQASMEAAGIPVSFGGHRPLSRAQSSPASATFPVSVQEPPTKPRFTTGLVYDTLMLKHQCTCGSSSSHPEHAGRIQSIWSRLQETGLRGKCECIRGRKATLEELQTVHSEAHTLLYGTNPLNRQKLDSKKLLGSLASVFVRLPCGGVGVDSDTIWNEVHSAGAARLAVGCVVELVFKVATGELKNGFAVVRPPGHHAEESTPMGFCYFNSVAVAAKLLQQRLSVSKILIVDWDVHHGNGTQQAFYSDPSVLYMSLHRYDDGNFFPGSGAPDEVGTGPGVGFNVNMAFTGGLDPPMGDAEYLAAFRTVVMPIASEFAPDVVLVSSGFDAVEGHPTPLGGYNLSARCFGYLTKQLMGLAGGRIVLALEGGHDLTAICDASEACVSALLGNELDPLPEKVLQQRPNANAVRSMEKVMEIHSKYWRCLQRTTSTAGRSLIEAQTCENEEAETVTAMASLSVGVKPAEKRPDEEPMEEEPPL
Protein cereblon/Histone deacetylase 4 (Homo sapiens), sequence (Q96SW2 whole entry, looked up): as the sequence (Q96SW2 whole entry, looked up) above

[5] = target: Histone deacetylase (Homo sapiens) (UniProt Q13547+O15379+Q9UBN7+Q92769+Q9UQL6+Q8WUI4+Q9BY41+Q96DB2+P56524+Q9UKV0+Q969S8); assay: Inhibition of HDAC in human MCF7 cells assessed as increase in acetylated H3 levels at 2 uM after 12 hrs by immunoblotting analysis
[6] = target: T1, Protein cereblon/Protein deacetylase HDAC6; assay: Induction of CRBN ubiquitin ligase-mediated HDAC6 degradation in human MCF7 cells assessed as decrease in HDAC6 levels after 12 hrs by immunoblotting analysis
How it was run: (§2)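 MCF-7 cells treated for 12 h across a range of 5 nM to 10 µM. Whole-cell lysate immunoblotted for HDAC6 and acetylated α-tubulin. Band intensities quantified by densitometry and curve-fitted to derive half-maximal degradation.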

[7] = target: T1, Protein cereblon/Protein deacetylase HDAC6; assay: Induction of CRBN ubiquitin ligase-mediated HDAC6 degradation in human MCF7 cells assessed as increase in acetylated alpha-tubulin levels at 1.1 to 10 uM after 12 hrs by immunoblotting analysis; how it was run: as §2
Target sequence in this assay (Q96SW2 whole entry, looked up): as above
Target sequence in this assay (Q9UBN7 whole entry, looked up): as the sequence (Q9UBN7 whole entry, looked up) above

[8] = target: T1, Protein cereblon/Protein deacetylase HDAC6; assay: Induction of CRBN ubiquitin ligase-mediated HDAC6 degradation in human MCF7 cells assessed as increase in acetylated alpha-tubulin levels at 2 uM after 2 hrs by immunoblotting analysis
How it was run: (§3)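 Time course in MCF-7 cells: 2 µM degrader or DMSO vehicle for 0–8 h. Whole-cell lysate immunoblotted for HDAC6 and acetylated α-tubulin.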
Target sequence in this assay (Q96SW2 whole entry, looked up): as the sequence (Q96SW2 whole entry, looked up) above
Target sequence in this assay (Q9UBN7 whole entry, looked up): as the sequence (Q9UBN7 whole entry, looked up) above

[9] = target: T1, Protein cereblon/Protein deacetylase HDAC6; assay: Induction of CRBN ubiquitin ligase-mediated HDAC6 degradation in human MCF7 cells assessed as decrease in HDAC6 levels at 2 uM after 2 hrs by immunoblotting analysis; how it was run: as §3
Target sequence in this assay (Q96SW2 whole entry, looked up): as the sequence (Q96SW2 whole entry, looked up) above
Target sequence in this assay (Q9UBN7 whole entry, looked up): as the sequence (Q9UBN7 whole entry, looked up) above

[10] = target: T1, Protein cereblon/Protein deacetylase HDAC6; assay: (§4) Induction of CRBN ubiquitin ligase-mediated HDAC6 degradation in human MCF7 cells assessed as decrease in HDAC6 levels at 2 uM preincubated for 1 hr with proteosome-inhibitor MG132 followed by compound addition for 12 hrs by immunoblotting analysis
How it was run: (§5)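 MCF-7 cells pre-treated 1 h with 5 µM MG132, 5 µM pomalidomide or DMSO vehicle, then given 2 µM degrader or vehicle for 12 h. Whole-cell lysate immunoblotted for HDAC6 and acetylated α-tubulin.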
Target sequence in this assay (Q96SW2 whole entry, looked up): as the sequence (Q96SW2 whole entry, looked up) above
Target sequence in this assay (Q9UBN7 whole entry, looked up): as the sequence (Q9UBN7 whole entry, looked up) above

[11] = target: T1, Protein cereblon/Protein deacetylase HDAC6; assay: Induction of CRBN ubiquitin ligase-mediated HDAC6 degradation in human MCF7 cells assessed as decrease in HDAC6 levels at 2 uM preincubated for 1 hr with CRBN ligand pomalidomide followed by compound addition for 12 hrs by immunoblotting analysis; how it was run: as §5
Target sequence in this assay (Q96SW2 whole entry, looked up): as the sequence (Q96SW2 whole entry, looked up) above
Target sequence in this assay (Q9UBN7 whole entry, looked up): as the sequence (Q9UBN7 whole entry, looked up) above

[12] = target: T1, Protein cereblon/Protein deacetylase HDAC6; assay: (§6) Induction of CRBN ubiquitin ligase-mediated HDAC6 degradation in human MCF7 cells assessed as increase in acetylated alpha-tubulin levels at 2 uM preincubated for 1 hr with proteosome-inhibitor MG132 followed by compound addition for 12 hrs by immunoblotting analysis; how it was run: as §5
[13] = target: T1, Protein cereblon/Protein deacetylase HDAC6; assay: Induction of CRBN ubiquitin ligase-mediated HDAC6 degradation in human MCF7 cells assessed as increase in acetylated alpha-tubulin levels at 2 uM at 2 uM preincubated for 1 hr with CRBN ligand pomalidomide followed by compound addition for 12 hrs by immunoblotting analysis; how it was run: as §5
[14] = target: T1, Protein cereblon/Protein deacetylase HDAC6; assay: as §4, with “1 uM pan-HDAC inhibitor N-hydroxy-8-(2-(4-methoxybenzylidene)hydrazinyl)-8-oxooctanamide” for “proteosome-inhibitor MG132”
How it was run: (§7)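 MCF-7 cells pre-treated 1 h with pan-HDAC inhibitor (1 µM or 100 nM) or DMSO vehicle, then given 2 µM degrader or vehicle for 12 h. Whole-cell lysate immunoblotted for HDAC6 and acetylated α-tubulin.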

[15] = target: T1, Protein cereblon/Protein deacetylase HDAC6; assay: as §4, with “100 nM pan-HDAC inhibitor N-hydroxy-8-(2-(4-methoxybenzylidene)hydrazinyl)-8-oxooctanamide” for “proteosome-inhibitor MG132”; how it was run: as §7
[16] = target: T1, Protein cereblon/Protein deacetylase HDAC6; assay: as §6, with “100 nM pan-HDAC inhibitor N-hydroxy-8-(2-(4-methoxybenzylidene)hydrazinyl)-8-oxooctanamide” for “proteosome-inhibitor MG132”; how it was run: as §7
[17] = target: T2, Protein cereblon/Histone deacetylase 1 (Homo sapiens); assay: Induction of CRBN ubiquitin ligase-mediated HDAC1 degradation in human MCF7 cells assessed as increase in acetylated H3 levels at 2 uM after 12 hrs by immunoblotting analysis
[18] = target: T1, Protein cereblon/Protein deacetylase HDAC6; assay: Induction of CRBN ubiquitin ligase-mediated HDAC6 degradation in human MM1S cells assessed as decrease in HDAC6 levels at =>80 nM after 6 hrs by immunoblotting analysis
How it was run: (§8)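 MM.1S cells treated for 6 h at a range of concentrations. Whole-cell lysate immunoblotted for HDAC6 and acetylated α-tubulin.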

[19] = target: T1, Protein cereblon/Protein deacetylase HDAC6; assay: Induction of CRBN ubiquitin ligase-mediated HDAC6 degradation in human MM1S cells assessed as increase in acetylated alpha-tubulin levels at =>80 nM after 6 hrs by immunoblotting analysis; how it was run: as §8
[20] = target: T3, Protein cereblon/Histone deacetylase 2 (Homo sapiens); assay: Induction of CRBN ubiquitin ligase-mediated HDAC2 degradation in human MCF7 cells assessed as increase in acetylated H3 levels at 2 uM after 12 hrs by immunoblotting analysis

Activity [1]: Active
Activity [2]: inactive
Activity [3]: inactive
Activity [4]: inactive
Structure (SMILES): O=C(CCCCCCC(=O)N/N=C/c1ccc(OCCOCCn2cc(CNc3cccc4c3C(=O)N(C3CCC(=O)NC3=O)C4=O)nn2)cc1)NO (centres undefined)

Activity [1]: Active
Activity [2]: inactive
Activity [3]: inactive
Activity [4]: inactive
Structure (SMILES): O=C(CCCCCCC(=O)N/N=C/c1ccc(OCCn2cc(CNc3cccc4c3C(=O)N(C3CCC(=O)NC3=O)C4=O)nn2)cc1)NO (centres undefined)

The remaining lines, values behind:

Structure (SMILES): COc1ccc(/C=N/NC(=O)CCCCCCC(=O)NO)cc1
inhibition [5]: Active

Structure (SMILES): O=C(CCCCCCC(=O)N/N=C/c1ccc(OCCOCCOCCOCCn2cc(CNc3cccc4c3C(=O)N(C3CCC(=O)NC3=O)C4=O)nn2)cc1)NO (centres undefined)
Activity [1]: Active
Activity [2]: inactive
Activity [3]: inactive
Activity [4]: inactive

Structure (SMILES): O=C(CCCCCCC(=O)N/N=C/c1ccc(OCCOCCOCCn2cc(CNc3cccc4c3C(=O)N(C3CCC(=O)NC3=O)C4=O)nn2)cc1)NO (centres undefined)
Activity [1]: Active
Activity [2]: inactive
Activity [3]: inactive
Activity [4]: inactive
Activity [6]: Dose-dependent effect
DC50 [6]: 34 nM
Emax [6]: 70.5%
Activity [7]: Active
Activity [8]: Active
Activity [9]: Active
Activity [10]: inactive
Activity [11]: inactive
Activity [12]: inactive
Activity [13]: inactive
Activity [14]: inactive
Activity [15]: Active
Activity [16]: Active
Activity [17]: Active
Activity [18]: Active
Activity [19]: Active
Activity [20]: Active
